In ChEMBL document CHEMBL1155468, “Syntheses and evaluation of anticonvulsant profile and teratogenicity of novel amide derivatives of branched aliphatic carboxylic acids with 4-aminobenzensulfonamide” (J Med Chem, 2010):
The source made the active and inactive calls. The rule behind the calls is not given here.

Columns and labels:
[1] = test system: Mus musculus; assay: Neurotoxicity in CF1 albino mouse assessed as motor impairment at 300 mg/kg, ip after 0.5 hrs; format: toxicity, organism-based; design: dose 300 mg/kg, route intraperitoneal; settings: in vivo
[2] = test system: Mus musculus; assay: Anticonvulsant activity in CF1 albino mouse assessed as inhibition of maximal electroshock-induced seizures at 100 mg/kg, ip after 0.5 hrs; format: functional, organism-based; design: dose 100 mg/kg
Procedure, shortened: (§1)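 Test compounds suspended in 0.5% methylcellulose and given ip to adult male CF no. 1 albino mice (18-25 g) at 0.01 mL/g body weight before maximal electroshock challenge.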

[3] = test system: Rattus norvegicus; assay: Anticonvulsant activity in Sprague-Dawley rat assessed as inhibition of maximal electroshock-induced seizures at 30 mg/kg, po after 2 hrs
[4] = test system: Mus musculus; assay: Anticonvulsant activity in CF1 albino mouse assessed as inhibition of maximal electroshock-induced seizures at 100 mg/kg, ip after 4 hrs; format: functional, organism-based; design: dose 100 mg/kg; procedure, shortened: as §1
[5] = test system: Rattus norvegicus; assay: Neurotoxicity in Sprague-Dawley rat assessed as motor impairment at 30 mg/kg, po after 0.25 to 4 hrs; settings: in vivo
[6] = test system: Mus musculus; assay: Neurotoxicity in CF1 albino mouse assessed as motor impairment at 30 mg/kg, ip after 4 hrs; format: toxicity, organism-based; design: dose 30 mg/kg, route intraperitoneal; settings: in vivo
[7] = test system: Rattus norvegicus; assay: Anticonvulsant activity in Sprague-Dawley rat assessed as inhibition of maximal electroshock-induced seizures at 30 mg/kg, po after 4 hrs
[8] = test system: Mus musculus; assay: Teratogenic effect in SWV mouse assessed as fetuses with neural tube deffects at 729 mg/kg, ip administered on morning of day 8 of gestation; format: toxicity, organism-based; design: dose 729 mg/kg, route intraperitoneal; settings: in vivo
Procedure, shortened: (§2)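 Two-month-old nulligravid SWV females were mated overnight and checked for vaginal plugs the next morning; gestation onset was set at 10 p.m. the previous night. On gestation day 8.5, each dam received a single ip injection (0.55-2.7 mmol/kg range) or vehicle (25% aqueous Cremophor EL) at 10 μL/g body weight. Litters were scored for implants, resorptions, live and dead fetuses, and fetuses with neural tube defects.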

[9] = test system: Mus musculus; assay: Neurotoxicity in CF1 albino mouse assessed as motor impairment at 30 mg/kg, ip after 0.5 hrs; format: toxicity, organism-based; design: dose 30 mg/kg, route intraperitoneal; settings: in vivo
[10] = test system: Mus musculus; assay: Teratogenic effect in SWV mouse assessed as fetuses with neural tube deffects at 148 mg/kg, ip administered on morning of day 8 of gestation; format: toxicity, organism-based; design: dose 148 mg/kg, route intraperitoneal; settings: in vivo; procedure, shortened: as §2
[11] = test system: Mus musculus; assay: Teratogenic effect in SWV mouse assessed as live fetuses at 729 mg/kg, ip administered on morning of day 8 of gestation; format: toxicity, organism-based; design: dose 729 mg/kg, route intraperitoneal; settings: in vivo
Procedure, shortened: (§3)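 SWV inbred mice: two-month-old nulligravid females mated overnight with males and checked for vaginal plugs next morning; gestation onset taken as 10 p.m. the previous night. On gestation day 8.5 each dam got one ip injection, 0.55–2.7 mmol/kg, in 25% aqueous Cremophor EL (vehicle controls dosed alike), 10 μL/g body weight. Litters and implants tallied; resorptions and live fetuses reported as counts with percentages.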

[12] = test system: Mus musculus; assay: Teratogenic effect in SWV mouse assessed as live fetuses at 148 mg/kg, ip administered on morning of day 8 of gestation; format: toxicity, organism-based; design: dose 148 mg/kg, route intraperitoneal; settings: in vivo; procedure, shortened: as §2
[13] = test system: Mus musculus; assay: Neurotoxicity in CF1 albino mouse assessed as motor impairment at 100 mg/kg, ip after 0.5 hrs; format: toxicity, organism-based; design: dose 100 mg/kg, route intraperitoneal; settings: in vivo
[14] = test system: Rattus norvegicus; assay: Anticonvulsant activity in Sprague-Dawley rat assessed as inhibition of maximal electroshock-induced seizures at 30 mg/kg, po after 1 hr
[15] = test system: Mus musculus; assay: Anticonvulsant activity in CF1 albino mouse assessed as inhibition of maximal electroshock-induced seizures at 300 mg/kg, ip after 4 hrs; format: functional, organism-based; design: dose 300 mg/kg; procedure, shortened: as §1
[16] = test system: Mus musculus; assay: Teratogenic effect in SWV mouse assessed as resorptions at 294 mg/kg, ip administered on morning of day 8 of gestation; format: toxicity, organism-based; design: dose 294 mg/kg, route intraperitoneal; settings: in vivo; procedure, shortened: as §3
[17] = test system: Mus musculus; assay: Teratogenic effect in SWV mouse assessed as fetuses with neural tube deffects at 486 mg/kg, ip administered on morning of day 8 of gestation; format: toxicity, organism-based; design: dose 486 mg/kg, route intraperitoneal; settings: in vivo; procedure, shortened: as §2
[18] = test system: Mus musculus; assay: Anticonvulsant activity in CF1 albino mouse assessed as inhibition of subcutaneous pentylenetetrazole-induced seizures at 100 mg/kg, ip after 0.5 hrs; format: functional, organism-based; design: dose 100 mg/kg
Procedure, shortened: (§4)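 Adult male CF no. 1 albino mice (18-25 g) dosed ip with compound suspended in 0.5% methylcellulose (0.01 mL/g). Convulsant: pentylenetetrazol dissolved in 0.9% saline as a 0.85% solution for mice, given subcutaneously.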

[19] = test system: Mus musculus; assay: Anticonvulsant activity in CF1 albino mouse assessed as inhibition of subcutaneous pentylenetetrazole-induced seizures at 300 mg/kg, ip after 4 hrs; format: functional, organism-based; design: dose 300 mg/kg; procedure, shortened: as §4
[20] = test system: Mus musculus; assay: Anticonvulsant activity in CF1 albino mouse assessed as inhibition of maximal electroshock-induced seizures at 300 mg/kg, ip after 0.5 hrs; format: functional, organism-based; design: dose 300 mg/kg; procedure, shortened: as §1
[21] = test system: Mus musculus; assay: Anticonvulsant activity in CF1 albino mouse assessed as inhibition of subcutaneous pentylenetetrazole-induced seizures at 100 mg/kg, ip after 4 hrs; format: functional, organism-based; design: dose 100 mg/kg; procedure, shortened: as §4
[22] = test system: Mus musculus; assay: Teratogenic effect in SWV mouse assessed as resorptions at 148 mg/kg, ip administered on morning of day 8 of gestation; format: toxicity, organism-based; design: dose 148 mg/kg, route intraperitoneal; settings: in vivo; procedure, shortened: as §3
[23] = test system: Mus musculus; assay: Teratogenic effect in SWV mouse assessed as fetuses with neural tube deffects at 294 mg/kg, ip administered on morning of day 8 of gestation; format: toxicity, organism-based; design: dose 294 mg/kg, route intraperitoneal; settings: in vivo; procedure, shortened: as §2
[24] = test system: Mus musculus; assay: Anticonvulsant activity in CF1 albino mouse assessed as inhibition of subcutaneous pentylenetetrazole-induced seizures at 30 mg/kg, ip after 4 hrs; format: functional, organism-based; design: dose 30 mg/kg; procedure, shortened: as §4
[25] = test system: Mus musculus; assay: Teratogenic effect in SWV mouse assessed as live fetuses at 294 mg/kg, ip administered on morning of day 8 of gestation; format: toxicity, organism-based; design: dose 294 mg/kg, route intraperitoneal; settings: in vivo; procedure, shortened: as §2
[26] = test system: Mus musculus; assay: Anticonvulsant activity in CF1 albino mouse assessed as inhibition of subcutaneous pentylenetetrazole-induced seizures at 30 mg/kg, ip after 0.5 hrs; format: functional, organism-based; design: dose 30 mg/kg; procedure, shortened: as §4
[27] = test system: Mus musculus; assay: Anticonvulsant activity in CF1 albino mouse assessed as inhibition of subcutaneous pentylenetetrazole-induced seizures at 300 mg/kg, ip after 0.5 hrs; format: functional, organism-based; design: dose 300 mg/kg; procedure, shortened: as §4
[28] = species on record: Rattus norvegicus; assay: Protective index, ratio of TD50 for rat to ED50 for maximal electroshock-induced rat seizure model
[29] = test system: Mus musculus; assay: Teratogenic effect in SWV mouse assessed as resorptions at 486 mg/kg, ip administered on morning of day 8 of gestation; format: toxicity, organism-based; design: dose 486 mg/kg, route intraperitoneal; settings: in vivo; procedure, shortened: as §3
[30] = test system: Mus musculus; assay: Neurotoxicity in CF1 albino mouse assessed as motor impairment at 300 mg/kg, ip after 4 hrs; format: toxicity, organism-based; design: dose 300 mg/kg, route intraperitoneal; settings: in vivo
[31] = test system: Mus musculus; assay: Neurotoxicity in CF1 albino mouse assessed as motor impairment at 100 mg/kg, ip after 4 hrs; format: toxicity, organism-based; design: dose 100 mg/kg, route intraperitoneal; settings: in vivo
[32] = test system: Mus musculus; assay: Teratogenic effect in SWV mouse assessed as resorptions at 729 mg/kg, ip administered on morning of day 8 of gestation; format: toxicity, organism-based; design: dose 729 mg/kg, route intraperitoneal; settings: in vivo; procedure, shortened: as §3
[33] = test system: Mus musculus; assay: Anticonvulsant activity in CF1 albino mouse assessed as inhibition of maximal electroshock-induced seizures at 30 mg/kg, ip after 4 hrs; format: functional, organism-based; design: dose 30 mg/kg; procedure, shortened: as §1
[34] = test system: Mus musculus; assay: Anticonvulsant activity in CF1 albino mouse assessed as inhibition of maximal electroshock-induced seizures at 30 mg/kg, ip after 0.5 hrs; format: functional, organism-based; design: dose 30 mg/kg; procedure, shortened: as §1
[35] = test system: Rattus norvegicus; assay: Anticonvulsant activity in po dosed rat assessed as inhibition of maximal electroshock-induced seizures
[36] = test system: Mus musculus; assay: Teratogenic effect in SWV mouse assessed as live fetuses at 486 mg/kg, ip administered on morning of day 8 of gestation; format: toxicity, organism-based; design: dose 486 mg/kg, route intraperitoneal; settings: in vivo; procedure, shortened: as §3

CCC(CC)C(=O)Nc1ccc(S(N)(=O)=O)cc1
Activity [1]: Non-toxic | Activity [2]: Active | Activity [3]: Active | Activity [4]: Active | Activity [5]: Non-toxic | Activity [6]: Non-toxic | Activity [7]: Active | Activity [8]: 20.3% | Activity [9]: Non-toxic | Activity [10]: 0.8% | Activity [11]: 46.8% | Activity [12]: 93.3% | Activity [13]: Non-toxic | Activity [14]: Active | Activity [15]: Active | Activity [16]: 15.8% | Activity [17]: 25.9% | Activity [18]: inactive | Activity [19]: inactive | Activity [20]: Active | Activity [21]: inactive | Activity [22]: 7.7% | Activity [23]: 4.5% | Activity [24]: inactive | Activity [25]: 84.2% | Activity [26]: inactive | Activity [27]: inactive | Ratio TD50/ED50 [28]: >50.5 | Activity [29]: 52.1% | Activity [30]: Non-toxic | Activity [31]: Non-toxic | Activity [32]: 53.2% | Activity [33]: Active | Activity [34]: Active | ED50 [35]: 9.9 mg/kg | Activity [36]: 47.9%
